Legend:
[1] = system: PC-14; assay: Cytotoxicity of compound against human lung adenocarcinoma cell line (PC14); format: functional, cell-based
In short: (§1)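 MTT assay: compounds dissolved in DMSO at 1 mM (stock), diluted in RPMI-FCS to various concentrations; single-cell suspensions treated at 37 °C, 5% CO2 for 4 days; MTT added for further 4 h, acid–isopropanol added, OD read at 540 nm. Fractional inhibition = 1 − OD sample/control; IC50 from Chou median-effect analysis; mean of triplicate experiments.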

[2] = system: MKN-45; assay: Cytotoxicity of compound against human gastric adenocarcinoma cell line (MKN 45); format: functional, cell-based; in short: as §1

Compound	IC50 ([1]; Homo sapiens, PC-14)	IC50 ([2]; Homo sapiens, MKN-45)	IC50 ([1]; pc-14)	IC50 ([2]; mkn-45)
Cc1nc2c(n1C)C(=O)c1nccnc1C2=O	38.7 µM	34.1 µM	–	–
CISPLATIN	–	–	3.87 µM	86.5 µM
Cc1nc2c(n1-c1ccccc1)C(=O)c1nccnc1C2=O	125 µM	22.8 µM	–	–
CCn1c(C)nc2c1C(=O)c1nccnc1C2=O	130 µM	93.1 µM	–	–
Cc1nc2c(nc1C)C(=O)c1nccnc1C2=O	74 µM	16.7 µM	–	–
Cc1nc2c(n1-c1ccc(Br)cc1)C(=O)c1nccnc1C2=O	45.5 µM	1.3 µM	–	–
O=C1c2nccnc2C(=O)c2nccnc21	76.2 µM	20.1 µM	–	–
Cc1nc2c([nH]1)C(=O)c1nccnc1C2=O	82.5 µM	19.8 µM	–	–
CCc1nc2c(nc1CC)C(=O)c1nccnc1C2=O	20.5 µM	7.61 µM	–	–
O=C1c2nccnc2C(=O)c2nc(-c3ccccc3)c(-c3ccccc3)nc21	120 µM	82.5 µM	–	–
Cc1nc2c(n1C(C)C)C(=O)c1nccnc1C2=O	78.3 µM	61.1 µM	–	–
CCc1nc2c(nc1C)C(=O)c1nccnc1C2=O	67.5 µM	13 µM	–	–
COc1cccc2c1C(=O)c1c(O)c3c(c(O)c1C2=O)C[C@@](O)(C(=O)CO)C[C@@H]3O[C@H]1C[C@H](N)[C@H](O)[C@H](C)O1 [DOXORUBICIN]	0.29 µM	3.13 µM	–	–
